# Measurements: PubChem BioAssay AID2445 (The Scripps Research Institute Molecular Screening Center, 2010)
# Among all 320,000 compounds or so, about 200 (0.062%) were called active. This is one part of a sample in which actives are shown more often than they occur. Unmarked numbers belong to inactive results.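 Rule for the calls: active = activation above that plate's cutoff, the mean activation of tested compounds plus 3 SD (cut at about 6.6% in these data, passing the limit was not always enough); inactive = the rest.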
# Target: Oxytocin receptor (Homo sapiens) (UniProt P30559)
# Sequence (P30559 whole entry, looked up): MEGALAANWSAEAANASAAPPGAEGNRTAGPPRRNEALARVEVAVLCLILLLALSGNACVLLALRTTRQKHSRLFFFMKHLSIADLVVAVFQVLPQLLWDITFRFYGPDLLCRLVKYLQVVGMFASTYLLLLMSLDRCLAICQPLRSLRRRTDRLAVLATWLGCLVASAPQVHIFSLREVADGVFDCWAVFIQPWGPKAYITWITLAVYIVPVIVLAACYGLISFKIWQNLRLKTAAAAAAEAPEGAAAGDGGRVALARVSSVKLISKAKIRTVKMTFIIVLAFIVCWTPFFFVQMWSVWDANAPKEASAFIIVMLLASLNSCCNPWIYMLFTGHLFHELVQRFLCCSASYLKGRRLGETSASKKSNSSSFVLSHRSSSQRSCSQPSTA
# Assay: human OXTR potentiators, primary screen, fluorescence, CHO-OTR cells, Fluo-8 calcium (AID 2445);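 note: 100% uses oxytocin at 75 nM as the full agonist control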
# Settings: Fluo-8 calcium fluorescence, potentiator mode, at 3 µM, stronger effect = higher value, 0% = oxytocin EC15, 100% = EC100
# How it was run: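 System: human OTR in CHO cells / Also added: sub-maximal oxytocin, roughly EC15 / Control set: EC15 oxytocin low, 75 nM oxytocin high / Schedule: 6 min compound pre-incubation at room temperature, 100 s kinetic read / Compound: single-point 3.0 µM / Replication: singlicate / Technique: Fluo-8 calcium dye fluorescence / Read-out basis: % activation of max/min ratio relative to oxytocin controls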
row,Structure (SMILES),activation
1,COC(=O)C1CCN(C(=O)COC(=O)c2cc(S(=O)(=O)N3CCOCC3)ccc2C)CC1,-5.03%
2,CCC(C)[C@H](NC(=O)N1c2ccccc2NC(=O)[C@@H]1C(C)C)C(=O)N[C@@H](Cc1ccccc1)C(=O)O (some centres not stated),-4.93%
3,Cc1cccc2c1-c1sc(C(=O)NCCCN3CCc4ccccc4C3)cc1CO2,-6.4%
4,O=C1CC(c2c(F)cccc2Cl)C(n2cncn2)C(O)=C1C1NCCc2ccccc21 (configuration not stated),2.91%
5,Cc1cccc(N2CCN(C(=O)CN(C)S(=O)(=O)c3ccc4c(c3)CCC(=O)N4)CC2)c1C,-9.67%
6,O=C(Nc1ccc(F)cc1F)N1CCCN(CCOc2ccccc2)CC1,-5.95%
7,Nc1ccc(SCCN2C(=O)c3ccccc3C2=O)cc1,-2.44%
8,c1ccc(-c2cn3c(n2)CCc2ccc4cccnc4c2-3)cc1,0.09%
9,Cc1c(-c2nn(C)c(=O)c3ccccc23)oc2ccc(F)cc2c1=O,-8.96%
10,CCCCCCSc1ccc(-c2nc3ccc(Cl)cn3c2NCc2ccccc2)cc1,-4.96%
11,Cc1cccc(OCC(O)CN2CCN(S(=O)(=O)c3ccc(C)cc3C)CC2)c1 (configuration not stated),-12%
12,CSc1cccc(NC(=O)CSc2ccccc2)c1,-15.7%
13,CC(C)N(Cc1ccccc1)C(=O)COC(=O)c1cnccn1,-12.7%
14,O=C(CSc1n[nH]c(-c2cccnc2)n1)Nc1ccc(Cl)cc1,-11%
15,Cc1ccsc1CNn1cnnc1SCc1ccccc1F,-4.45%
16,Cc1nc(NCc2ccccc2)c(C(N)=O)c2c1COC(C)(C)C2,-7.89%
17,O=C(Nc1ccc2c(c1)OCO2)C1CC(c2c(F)cccc2Cl)=NO1 (configuration not stated),-1.98%
18,Cc1ccc(N/N=C2\COC(C)(C)CC2=O)cc1,-4.26%
19,Cc1ccc(S(=O)(=O)NCC2CCC(C(=O)N3CCOCC3)CC2)cc1 (configuration not stated),-11.8%
20,Cc1noc(C)c1NC(=O)Nc1ccc2c(c1)C(=O)N([C@H](C)CO)C[C@H](C)[C@@H](CN(C)C(=O)Nc1ccccc1)O2,-1.66%
21,O=C(NCC(c1ccco1)N1CCc2ccccc21)c1cccc(F)c1 (configuration not stated),-9.25%
22,CS(=O)(=O)Nc1ccccc1C(=O)OCC(=O)NC1CC1,-5.14%
23,CCOC(=O)c1ccccc1NC(=O)c1c(N)n(C)c(=O)[nH]c1=O,-5.38%

row,Structure (SMILES),activation
1,O=C(NCc1ccccc1)C1CCN(C(=O)Cc2ccccc2)CC1,-0.95%
2,CCCCNc1c(-c2cccc(Sc3ccc(OC)cc3)c2)nc2ccccn12,-2.7%
3,CN1CCN(c2ccc(CNS(=O)(=O)c3cccc(F)c3)cc2)CC1,-0.68%
4,C=CCOC(=O)C1=C[C@@H](c2ccc3c(c2)OCO3)C[C@@H](OCCCCO)O1,-0.78%
5,CC1CCC2CCCCC2N1C(=O)c1cc([N+](=O)[O-])cc([N+](=O)[O-])c1 (configuration not stated),-6.56%
6,CC(C)(CNC(=O)CNC(=O)C1CCCCC1)N1CCOCC1,-6.61%
7,Cc1cc(C)cc(NC(=O)CN2C(=O)c3ccccc3C2=O)c1,-3.2%
8,Cc1ccc(S(=O)(=O)N(CCCN(C)C)Cc2ccc3c(c2)OCO3)cc1,-1.86%
9,CCCCNc1c(-c2ccc(OC)c(Sc3ccc(OC)cc3)c2)nc2ccc(Cl)cn12,13.1% (active)
10,O=C(Nc1nc(-c2ccco2)c(-c2ccco2)s1)c1ccco1,-4.21%
11,Cc1nc(-c2ccc(F)cc2)c(CC(=O)N2CCN(S(=O)(=O)c3ccc(F)cc3)CC2)s1,-7.74%
12,Cc1ccc(-c2nnc(-n3nnc4ccccc43)c3ccccc23)cc1,-11.2%
13,COc1ccc2[nH]c(=O)c(CN(Cc3cccnc3)S(=O)(=O)c3ccccc3F)cc2c1,-13.1%
14,COc1cc2c(cc1OC)C(=O)NCC(C)(C)O2,0.49%
15,CCOC(=O)C1=C(N)N2C(=O)C(C)SC2=C(C(=O)OCC)C1c1cc(OC)c(OC)c(OC)c1 (configuration not stated),3.06%
16,O=C(Nc1ccc(F)cc1)C1CCN(C(=O)c2ccc([N+](=O)[O-])cc2)CC1,-7.48%
17,Cc1ccccc1Cn1c2ccccc2c2cnn(CC(=O)NCc3ccco3)c(=O)c21,1.81%
18,COc1cccc(NC(=O)CSc2nnc(Cc3ccc(OC)c(OC)c3)o2)c1,-7.75%
19,CC1(C)CC(=O)CC2(C1)NCC(c1ccccc1Cl)c1c2[nH]c2ccccc12 (configuration not stated),-23.6%
20,CC(CNC(=O)c1ccc(N)cc1)NC(=O)c1ccc(N)cc1 (configuration not stated),-7.37%
21,COCCn1c(CN(Cc2ccccc2)Cc2ccccc2)nc2c1c(=O)n(C)c(=O)n2C,6.98% (active)
22,O=P(O)(CP(=O)(c1ccccc1)c1ccccc1)c1ccccc1,-9.44%
23,CC1CCC(NS(=O)(=O)c2ccc3c(c2)CC(=O)N3)CC1 (configuration not stated),-7.03%

row,Structure (SMILES),activation
1,O=C(NCCc1ccccn1)c1cc(C(=O)C2CCCCC2)c[nH]1,-8.37%
2,CCCCCCCCCCCCN1[C@@H](CC(C)=O)c2cc(F)cc(F)c2S1(=O)=O,9.85%
3,Cc1ccc(Cl)cc1NC(=O)CN1CCN(S(=O)(=O)N2CCOCC2)CC1,-9.03%
4,CC(C)CCn1c(CN(C)Cc2ccccc2)nc2c1c(=O)n(C)c(=O)n2C,-2.79%
5,O=C(COc1ncnc2c(Cl)cc(Cl)cc12)N1CCN(S(=O)(=O)c2ccccc2)CC1,-0.15%
6,O=C(CCc1nnc2ccc(NCc3ccccc3Cl)nn12)NCC1CCN(C2CCCC2)C1 (configuration not stated),-8.06%
7,CCOc1ccccc1Nc1nnc(SCC(=O)NCC2CCCO2)s1 (configuration not stated),0.07%
8,CCCCn1c(N)c(N(CC(C)C)C(=O)CSc2ccc([N+](=O)[O-])cc2)c(=O)[nH]c1=O,1.02%
9,CCN(CC(=O)NCc1cccs1)C(=O)c1cccc(S(=O)(=O)Nc2ccccc2OC)c1,-5.42%
10,COCCN(C(=S)Nc1cccc(Cl)c1C)C(C)c1ccco1 (configuration not stated),2.23%
11,OCCN1CCOCCOCCN(CCO)CCN(CCO)CC1,-14%
12,Cc1ccc(NC(=O)COc2coc(CN3CCc4ccccc4C3)cc2=O)cc1Cl,-8.11%
13,CSc1nnnn1-c1c(C)cc(C)cc1C,-1.91%
14,CN(C(=O)c1cccc(NC(=O)Cc2ccc([N+](=O)[O-])cc2)c1)C1CCC1,-0.31%
15,COc1cccc(-n2c(=O)c3c(C)c(C(=O)N(C)C)sc3n(CC(=O)NCCc3ccc(OC)c(OC)c3)c2=O)c1,-15.7%
16,CCOc1ccc(C(=O)Nc2cc(Cl)ccc2-n2cncn2)cc1OC,3.32%
17,O=C1CCCc2nn(-c3ccccc3)nc21,-20.3%
18,COc1ccc(NC(=O)CCNS(=O)(=O)c2ccc3c(c2)c(=O)n(C)c(=O)n3C)cc1OC,-4.46%
19,CS(=O)(=O)N(Cc1nc2sc3c(c2c(=O)[nH]1)CCCC3)C1CCCCC1,-9.15%
20,Cc1c(CN2CCC(CO)(CCOc3ccccc3)CC2)[nH]c2ccc(Cl)cc12,-15%
21,CSc1ncccc1C(=O)OCc1ccc(Br)cc1,-14.7%
22,CCOc1ccc(-c2c(C)n([O-])c3c([n+]2=O)CCCC3)cc1,-2.39%
23,COc1ccc(SCc2noc(C(=O)NCC3CCCO3)c2C(=O)O)cc1 (configuration not stated),3.88%

row,Structure (SMILES),activation
1,O=C(COC(=O)CCc1nc2ccccc2c(=O)[nH]1)Nc1ccc(N2CCOCC2)cc1,-2.47%
2,CCCC(NC(=O)c1ccccc1)c1nc2ccccc2n1Cc1ccc(C(=O)OC)o1 (configuration not stated),4.77%
3,COc1ccc(NC(=O)CC(NC(C)c2ccccc2)C(=O)O)cc1 (configuration not stated),1.93%
4,CNc1nnc(-c2ccco2)s1,11.7% (active)
5,CCc1c(SCCC(=O)O)nc2ccccc2c1C,2.81%
6,O=C(OCCN1C(=O)c2ccccc2C1=O)[C@@H]1CC(O)CN1S(=O)(=O)c1ccccc1[N+](=O)[O-] (some centres not stated),-5.05%
7,COC(=O)CSc1snnc1-c1ccc(Cl)c(Cl)c1,-15.7%
8,Cc1c(C)c2c(OCC(=O)N[C@@H](C(=O)O)c3ccccc3)cc3c(c2oc1=O)CCC(C)(C)O3,0.86%
9,Cc1ccc(S(=O)(=O)N(C)c2ccc(OCC(=O)OCc3ccc(C#N)cc3)cc2)cc1,-6.02%
10,Cc1cccn2c(=O)nc(SCC(=O)NCc3ccccc3Cl)nc12,-9.43%
11,Cc1nc2cc(NCc3cccs3)ccc2n1C,-14.8%
12,COc1ccc(N(C(=O)c2snc(C(N)=O)c2N)C(C(=O)NC2CCCC2)c2ccc(C)o2)c(OC)c1 (configuration not stated),-3.04%
13,Cc1ccc(OCC(O)CN2CCN(CC(O)COc3ccc(C)cc3Cl)CC2)c(Cl)c1 (configuration not stated),12.6% (active)
14,CC1CN(CC(=O)NC(C)c2ccccc2)CC(C)O1 (configuration not stated),-2.73%
15,COc1ccc(Br)c2c1C(=O)CC2,-5.51%
16,Cc1ccc2c(c1)C(O)(CC(=O)c1cccc(-n3cccc3)c1)C(=O)N2 (configuration not stated),-5.12%
17,CC(C)N1C(=S)SC(C)(C)C1n1oc(=O)n(-c2ccc(Cl)c(Cl)c2)c1=O (configuration not stated),-15.1%
18,CCC(C)N(C(=O)COC(=O)C1C(C(=O)OC)=C(C)NC(C)=C1C(=O)OC)C1CCS(=O)(=O)C1 (configuration not stated),-7.92%
19,Cc1ccc(-n2ncc3c2CC(C)(C)CC3NC(=O)CCc2cnn(C)c2)cc1 (configuration not stated),-3.78%
20,CC1CCCCC12NC(=O)N(CC(=O)Nc1ccc(S(=O)(=O)Nc3ncccn3)cc1)C2=O (configuration not stated),1.55%
21,c1ccc2c(-c3nn4nnnc4c4ccccc34)cccc2c1,-11%
22,COc1ccc2c(c1)CC[C@@H]1[C@@H]2CC[C@]2(C)C(=O)CC[C@@H]12,-6.25%
23,CC(C)Cn1c(CN(Cc2ccccc2)Cc2ccccc2)nc2c1c(=O)n(C)c(=O)n2C,-4.31%
